{"source": "ChEMBL document CHEMBL3853270", "about": "“Influence of Birch Bark Triterpenes on Keratinocytes and Fibroblasts from Diabetic and Nondiabetic Donors” (2016)", "assay_type_in_all_cases": "functional", "key": {"[1]": {"system": "Keratinocyte", "experiment": "Effect on chemokines related gene expression in diabetic adult human primary keratinocytes assessed as CXCL10 mRNA levels at 9.81 uM after 6 hrs by qPCR analysis"}, "[2]": {"system": "Fibroblast", "experiment": "Effect on pro-inflammatory related gene expression in non-diabetic young human primary fibroblasts assessed as IL1R1 mRNA levels at 9.81 uM after 6 hrs by qPCR analysis"}, "[3]": {"system": "Fibroblast", "experiment": "Effect on MMP1 mRNA expression levels in diabetic adult human primary fibroblasts at 9.81 uM after 6 hrs by qPCR analysis", "procedure,_shortened": "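Primary dermal fibroblasts from one nondiabetic young, one nondiabetic adult and one diabetic adult donor; 320 000 cells per sample, 6 h at 1.96 or 9.81 μM. RNA measured on a high-throughput qPCR chip. Fold change versus 0.1% DMSO control, four independent experiments, SD, one-way ANOVA with Bonferroni post-test.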"}, "[4]": {"system": "Fibroblast", "experiment": "Effect on chemokines related gene expression in diabetic adult human primary fibroblasts assessed as WDR26 mRNA levels at 1.96 uM after 6 hrs by qPCR analysis"}, "[5]": {"system": "Keratinocyte", "experiment": "Effect on cellular connection related gene expression in diabetic adult human primary keratinocytes assessed as CLDN4 mRNA levels at 9.81 uM after 6 hrs by qPCR analysis"}, "[6]": {"system": "Fibroblast", "experiment": "Effect on transcription factor related gene expression in non-diabetic adult human primary fibroblasts assessed as JUN mRNA levels at 1.96 uM after 6 hrs by qPCR analysis"}, "[7]": {"system": "Fibroblast", "experiment": "Effect on chemokines related gene expression in non-diabetic adult human primary fibroblasts assessed as WDR26 mRNA levels at 9.81 uM after 6 hrs by qPCR analysis"}, "[8]": {"system": "Keratinocyte", "experiment": "Effect on chemokines related gene expression in non-diabetic young human primary keratinocytes assessed as IL8 mRNA levels at 9.81 uM after 6 hrs by qPCR analysis", "procedure,_shortened": "(§1)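 Primary human keratinocytes (nondiabetic young or adult, diabetic adult donors) were exposed to compound for 6 h, with 0.1% DMSO as solvent control. Total RNA came from 400 000 cells per sample and was assayed on a Fluidigm Biomark high-throughput qPCR chip. Results are fold change vs solvent control, from 2−4 independent experiments on two donors per group, with SD. Groups were compared by one-way ANOVA with Bonferroni post-test.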"}, "[9]": {"system": "Fibroblast", "experiment": "Effect on growth factor related gene expression in non-diabetic young human primary fibroblasts assessed as VEGFA mRNA levels at 1.96 uM after 6 hrs by qPCR analysis", "procedure,_shortened": "(§2)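 Primary human dermal fibroblasts (young or adult nondiabetic, adult diabetic donor) were treated for 6 h against a 0.1% DMSO solvent control. RNA from 320 000 cells per sample was measured by Fluidigm Biomark high-throughput qPCR. Values are fold change relative to solvent control, from four independent experiments, with SD. One-way ANOVA with Bonferroni post-test was applied.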"}, "[10]": {"system": "Fibroblast", "experiment": "Effect on antioxidant related gene expression in non-diabetic adult human primary fibroblasts assessed as SOD2 mRNA levels at 9.81 uM after 6 hrs by qPCR analysis"}, "[11]": {"system": "Keratinocyte", "experiment": "Effect on actin cytoskeleton in human diabetic primary keratinocytes assessed as formation of cellular protrusions at 10 nM after 2 hrs by rhodamine phalloidin-staining based fluorescence microscopic analysis", "procedure,_shortened": "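Subconfluent cells on glass coverslips, collagen type I coated for fibroblasts; keratinocytes starved 2 days before stimulation. Exposure 2 h, then rhodamine-phalloidin staining (1:25 in PBS) and fluorescence microscopy. Controls were DMSO as solvent and PDGF (fibroblasts) or CNF1 (keratinocytes). Where used, p38-MAPK inhibitor LN 950 (100 nM) was added 30 min beforehand.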"}, "[12]": {"system": "Fibroblast", "experiment": "Effect on pro-inflammatory related gene expression in non-diabetic adult human primary fibroblasts assessed as IL1R1 mRNA levels at 9.81 uM after 6 hrs by qPCR analysis"}, "[13]": {"system": "Fibroblast", "experiment": "Effect on growth factor related gene expression in non-diabetic adult human primary fibroblasts assessed as GDF15 mRNA levels at 1.96 uM after 6 hrs by qPCR analysis", "procedure,_shortened": "as §2"}, "[14]": {"system": "Fibroblast", "experiment": "Effect on antioxidant related gene expression in non-diabetic adult human primary fibroblasts assessed as SOD2 mRNA levels at 1.96 uM after 6 hrs by qPCR analysis"}, "[15]": {"system": "Fibroblast", "experiment": "Effect on pro-inflammatory related gene expression in diabetic adult human primary fibroblasts assessed as IL1B mRNA levels at 1.96 uM after 6 hrs by qPCR analysis", "procedure,_shortened": "as §2"}, "[16]": {"system": "Fibroblast", "experiment": "Effect on adhesion molecules related gene expression in diabetic adult human primary fibroblasts assessed as VCAM1 mRNA levels at 9.81 uM after 6 hrs by qPCR analysis", "procedure,_shortened": "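Dermal fibroblasts from nondiabetic adult and diabetic adult donors, exposed for 6 h at 1.96 or 9.81 μM. ICAM-1 and VCAM-1 mRNA measured by standard qRT-PCR, n = 3. Fold change versus 0.1% DMSO control, SD, one-way ANOVA with Bonferroni post-test.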"}, "[17]": {"system": "Fibroblast", "experiment": "Effect on chemokines related gene expression in non-diabetic young human primary fibroblasts assessed as CCL2 mRNA levels at 9.81 uM after 6 hrs by qPCR analysis", "procedure,_shortened": "as §2"}, "[18]": {"system": "Fibroblast", "experiment": "Effect on antioxidant related gene expression in diabetic adult human primary fibroblasts assessed as SOD2 mRNA levels at 9.81 uM after 6 hrs by qPCR analysis"}, "[19]": {"system": "Keratinocyte", "experiment": "Effect on wound healing activity in non-diabetic adult human primary keratinocytes assessed as increase in soluble gp130 part of IL6 receptor protein levels at 1.96 uM after 24 hrs by bead-based suspension array analysis"}, "[20]": {"system": "Keratinocyte", "experiment": "Effect on chemokines related gene expression in non-diabetic young human primary keratinocytes assessed as IL8 mRNA levels at 1.96 uM after 6 hrs by qPCR analysis", "procedure,_shortened": "as §1"}, "[21]": {"system": "Fibroblast", "experiment": "Effect on antioxidant related gene expression in non-diabetic young human primary fibroblasts assessed as NFE2L2 mRNA levels at 1.96 uM after 6 hrs by qPCR analysis"}, "[22]": {"system": "Fibroblast", "experiment": "Effect on pro-inflammatory related gene expression in non-diabetic adult human primary fibroblasts assessed as PTGS2 mRNA levels at 1.96 uM after 6 hrs by qPCR analysis"}, "[23]": {"system": "Keratinocyte", "experiment": "Effect on growth factor related gene expression in diabetic adult human primary keratinocytes assessed as VEGFA mRNA levels at 9.81 uM after 6 hrs by qPCR analysis", "procedure,_shortened": "as §1"}, "[24]": {"system": "Fibroblast", "experiment": "Effect on pro-inflammatory related gene expression in diabetic adult human primary fibroblasts assessed as IL6 mRNA levels at 9.81 uM after 6 hrs by qPCR analysis", "procedure,_shortened": "as §2"}, "[25]": {"system": "Fibroblast", "experiment": "Effect on growth factor related gene expression in diabetic adult human primary fibroblasts assessed as VEGFA mRNA levels at 9.81 uM after 6 hrs by qPCR analysis", "procedure,_shortened": "as §2"}, "[26]": {"system": "Fibroblast", "experiment": "Effect on transcription factor related gene expression in non-diabetic young human primary fibroblasts assessed as JUN mRNA levels at 9.81 uM after 6 hrs by qPCR analysis"}, "[27]": {"system": "Fibroblast", "experiment": "Effect on growth factors related gene expression in non-diabetic adult human primary fibroblasts assessed as FGF2 mRNA levels at 1.96 uM after 6 hrs by qPCR analysis", "procedure,_shortened": "as §2"}, "[28]": {"system": "Keratinocyte", "experiment": "Effect on antioxidant related gene expression in non-diabetic young human primary keratinocytes assessed as SOD2 mRNA levels at 1.96 uM after 6 hrs by qPCR analysis"}, "[29]": {"system": "Keratinocyte", "experiment": "Effect on pro-inflammatory related gene expression in diabetic adult human primary keratinocytes assessed as IL1R1 mRNA levels at 9.81 uM after 6 hrs by qPCR analysis"}}, "note": "Calls of active or inactive are those of the source. No cut-off for these calls is given here."}
{"smiles": "C=C(C)[C@@H]1CC[C@]2(CO)CC[C@]3(C)[C@H](CC[C@@H]4[C@@]5(C)CC[C@H](O)C(C)(C)[C@@H]5CC[C@]43C)[C@@H]12", "note": "[BETULIN]", "values": [{"measurement": "fold change (FC)", "setting": "[1]", "value": 12.1}, {"measurement": "fold change (FC)", "setting": "[2]", "value": 3.9}, {"measurement": "fold change (FC)", "setting": "[3]", "value": 0.6}, {"measurement": "fold change (FC)", "setting": "[4]", "value": 1.2}, {"measurement": "fold change (FC)", "setting": "[5]", "value": 2.1}, {"measurement": "fold change (FC)", "setting": "[6]", "value": 1.9}, {"measurement": "fold change (FC)", "setting": "[7]", "value": 1.3}, {"measurement": "fold change (FC)", "setting": "[8]", "value": 21.8}, {"measurement": "fold change (FC)", "setting": "[9]", "value": 1.7}, {"measurement": "fold change (FC)", "setting": "[10]", "value": 18}, {"measurement": "Activity", "setting": "[11]", "value": "Active"}, {"measurement": "fold change (FC)", "setting": "[12]", "value": 4.9}, {"measurement": "fold change (FC)", "setting": "[13]", "value": 2.1}, {"measurement": "fold change (FC)", "setting": "[14]", "value": 18}, {"measurement": "fold change (FC)", "setting": "[15]", "value": 7.6}, {"measurement": "fold change (FC)", "setting": "[16]", "value": 1.3}, {"measurement": "fold change (FC)", "setting": "[17]", "value": 4.3}, {"measurement": "fold change (FC)", "setting": "[18]", "value": 1.1}, {"measurement": "Activity", "setting": "[19]", "value": "Active"}, {"measurement": "fold change (FC)", "setting": "[20]", "value": 9.7}, {"measurement": "fold change (FC)", "setting": "[21]", "value": 1.2}, {"measurement": "fold change (FC)", "setting": "[22]", "value": 146}, {"measurement": "fold change (FC)", "setting": "[23]", "value": 2.2}, {"measurement": "fold change (FC)", "setting": "[24]", "value": 5.3}, {"measurement": "fold change (FC)", "setting": "[25]", "value": 2}, {"measurement": "fold change (FC)", "setting": "[26]", "value": 1.6}, {"measurement": "fold change (FC)", "setting": "[27]", "value": 2.9}, {"measurement": "fold change (FC)", "setting": "[28]", "value": 1.3}, {"measurement": "fold change (FC)", "setting": "[29]", "value": 0.9}]}
